Laboratory results from ChEMBL document CHEMBL3393005, “Design and synthesis of novel 2-pyrazoline-1-ethanone derivatives as selective MAO inhibitors” (Bioorg Med Chem, 2015).

Legend:
[1] = target: T1, Amine oxidase [flavin-containing] B (Homo sapiens, UniProt P27338); assay: Inhibition of human recombinant MAO-B using p-tyramine as substrate assessed as production of H2O2 incubated for 15 mins prior to substrate addition at 60 uM measured after 20 mins by microplate fluorescence reader analysis
T1 sequence (P27338 whole entry): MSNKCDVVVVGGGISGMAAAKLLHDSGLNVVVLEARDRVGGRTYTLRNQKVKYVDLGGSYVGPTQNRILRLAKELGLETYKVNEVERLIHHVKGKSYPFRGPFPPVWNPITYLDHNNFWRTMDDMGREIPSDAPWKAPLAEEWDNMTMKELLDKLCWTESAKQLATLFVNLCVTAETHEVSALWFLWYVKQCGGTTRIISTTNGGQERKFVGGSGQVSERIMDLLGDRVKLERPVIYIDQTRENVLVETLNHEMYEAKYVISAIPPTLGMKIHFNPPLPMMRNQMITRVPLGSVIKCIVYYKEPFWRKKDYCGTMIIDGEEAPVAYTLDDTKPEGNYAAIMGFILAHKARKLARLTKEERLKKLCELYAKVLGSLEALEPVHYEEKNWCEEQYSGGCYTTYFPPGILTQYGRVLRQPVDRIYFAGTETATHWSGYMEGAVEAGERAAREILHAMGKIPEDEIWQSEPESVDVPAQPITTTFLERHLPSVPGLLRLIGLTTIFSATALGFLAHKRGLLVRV

[2] = target: T2, Amine oxidase [flavin-containing] A (Homo sapiens, UniProt P21397); assay: Inhibition of human recombinant MAO-A using p-tyramine as substrate assessed as production of H2O2 incubated for 15 mins prior to substrate addition measured after 20 mins by microplate fluorescence reader analysis
T2 sequence (P21397 whole entry): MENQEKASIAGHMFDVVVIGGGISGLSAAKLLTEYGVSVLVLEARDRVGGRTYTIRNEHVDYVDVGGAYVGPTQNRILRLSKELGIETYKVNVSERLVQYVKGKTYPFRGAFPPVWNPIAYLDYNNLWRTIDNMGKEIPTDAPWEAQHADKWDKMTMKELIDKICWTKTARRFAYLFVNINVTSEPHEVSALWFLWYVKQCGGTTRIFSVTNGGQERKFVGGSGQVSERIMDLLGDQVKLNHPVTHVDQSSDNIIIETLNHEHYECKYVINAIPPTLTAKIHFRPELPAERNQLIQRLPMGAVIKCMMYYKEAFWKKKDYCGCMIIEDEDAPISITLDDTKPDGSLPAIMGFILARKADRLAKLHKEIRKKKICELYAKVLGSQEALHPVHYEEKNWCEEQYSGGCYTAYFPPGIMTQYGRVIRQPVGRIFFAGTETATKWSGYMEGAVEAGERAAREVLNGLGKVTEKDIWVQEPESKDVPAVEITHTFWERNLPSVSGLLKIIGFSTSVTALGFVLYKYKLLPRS

Homo sapiens = organism: Homo sapiens; assay: Selectivity index, ratio of IC50 for human recombinant MAO-B to IC50 for human recombinant MAO-A
Procedure, shortened: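 SI = IC50(MAO-B)/IC50(MAO-A), both from the same Amplex Red/p-tyramine H2O2 fluorimetric assay. Each isoform came from microsomes of baculovirus-infected insect cells: MAO-A at 1.1 µg, MAO-B at 7.5 µg, matched to equal velocity.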

[3] = target: T1, Amine oxidase [flavin-containing] B; assay: Inhibition of human recombinant MAO-B using p-tyramine as substrate assessed as production of H2O2 incubated for 15 mins prior to substrate addition measured after 20 mins by microplate fluorescence reader analysis
[4] = target: T2, Amine oxidase [flavin-containing] A; assay: Inhibition of human recombinant MAO-A using p-tyramine as substrate assessed as production of H2O2 incubated for 15 mins prior to substrate addition at 60 uM […] by microplate fluorescence reader analysis; conditions: 20 min

`CC1=NN(C(=O)Cn2ccnc2)C(c2cc(Cl)ccc2O)C1` (centres undefined) was tested, and the INH [1] was “Not Active”, the IC50 [2] was 30.3 µM and the Ratio IC50 (Homo sapiens) was 2.

With `O=C(CN1CCCCC1)N1N=C(c2ccc(F)cc2)CC1c1cc(Cl)ccc1O` (centres undefined) the INH [1] was “Not Active”, the IC50 [2] was 3.72 µM and the Ratio IC50 (Homo sapiens) was 16.1.

`CC1=NN(C(=O)CN2CCC(O)CC2)C(c2cc(Br)cc(Br)c2O)C1` (centres undefined) was tested, and the INH [1] was “Not Active”, the IC50 [2] was 12.4 µM and the Ratio IC50 (Homo sapiens) was 4.8.

In the case of `COc1ccc(C2=NN(C(=O)CN3CCCCC3)C(c3cc(Cl)ccc3O)C2)cc1` (centres undefined), the INH [1] is reported as “Not Active”, the IC50 [2] is reported as 9.65 µM and the Ratio IC50 (Homo sapiens) is reported as 6.2.

In the case of `O=C(CN1CCNCC1)N1N=C(c2ccc(F)cc2)CC1c1cc(Cl)ccc1O` (centres undefined), the IC50 [3] is reported as 58.9 µM, the IC50 [2] is reported as 2.4 µM and the Ratio IC50 (Homo sapiens) is reported as 24.5.

`COc1ccc(C2=NN(C(=O)Cn3ccnc3)C(c3cc(Cl)ccc3O)C2)cc1` (centres undefined) was tested, and the INH [1] was “Not Active” and the “inhibition (INH)” value [4] was “Not Active”.

`O=C(CN1CCCCC1)N1N=C(c2ccc(Cl)cc2)CC1c1ccccc1O` (centres undefined) gave an IC50 [3] of 40.1 µM, an IC50 [2] of 7.25 µM and a Ratio IC50 (Homo sapiens) of 5.5.

With `Cc1ccc(C2=NN(C(=O)Cn3ccnc3)C(c3ccccc3O)C2)cc1` (centres undefined) the IC50 [3] was 41.3 µM, the Ratio IC50 (Homo sapiens) was 0.69 and the “inhibition (INH)” value [4] was “Not Active”.

Compound `COc1ccc(C2=NN(C(=O)CN3CCOCC3)C(c3cc(Cl)ccc3O)C2)cc1` (centres undefined) has an IC50 [3] of 56.5 µM, an IC50 [2] of 18.3 µM and a Ratio IC50 (Homo sapiens) of 3.1.

For `CC1=NN(C(=O)CN2CCCCC2)C(c2cc(Cl)ccc2O)C1` (centres undefined), the IC50 [3] was 55.9 µM, the IC50 [2] was 10.5 µM and the Ratio IC50 (Homo sapiens) was 5.3.

`Cc1ccc(C2=NN(C(=O)CN3CCOCC3)C(c3cc(Cl)ccc3O)C2)cc1` (centres undefined) was tested, and the INH [1] was “Not Active”, the IC50 [2] was 27 µM and the Ratio IC50 (Homo sapiens) was 2.2.

`Cc1ccc(C2=NN(C(=O)CN3CCOCC3)C(c3ccccc3O)C2)cc1` (centres undefined) was tested, and the INH [1] was “Not Active”, the IC50 [2] was 20 µM and the Ratio IC50 (Homo sapiens) was 3.

`Cc1ccc(C2=NN(C(=O)CN3CCCCC3)C(c3ccccc3O)C2)cc1` (centres undefined) gave an IC50 [3] of 45.6 µM, an IC50 [2] of 11.3 µM and a Ratio IC50 (Homo sapiens) of 4.

`CC1=NN(C(=O)CN2CCC(CO)CC2)C(c2cc(Br)cc(Br)c2O)C1` (centres undefined) showed an IC50 [3] of 30.1 µM, an IC50 [2] of 25.7 µM and a Ratio IC50 (Homo sapiens) of 1.2.

`Cc1ccc(C2=NN(C(=O)CBr)C(c3cc(Cl)ccc3O)C2)cc1` (centres undefined) was tested, and the INH [1] was “Not Active”, the IC50 [2] was 5.22 µM and the Ratio IC50 (Homo sapiens) was 11.5.

Work on `CC1=NN(C(=O)CN2CCOCC2)C(c2cc(Cl)ccc2O)C1` (centres undefined) yielded an IC50 [3] of 41.8 µM, an IC50 [2] of 13.1 µM and a Ratio IC50 (Homo sapiens) of 3.2.

Compound `CC1=NN(C(=O)CN2CCC(=O)CC2)C(c2cc(Br)cc(Br)c2O)C1` (centres undefined) has an IC50 [3] of 58.9 µM, an IC50 [2] of 8.38 µM and a Ratio IC50 (Homo sapiens) of 7.

`O=C(CN1CCOCC1)N1N=C(c2ccc(F)cc2)CC1c1ccccc1O` (centres undefined) was tested, and the INH [1] was “Not Active”, the IC50 [2] was 16.9 µM and the Ratio IC50 (Homo sapiens) was 3.6.

`O=C(CN1CCOCC1)N1N=C(c2ccc(Cl)cc2)CC1c1ccccc1O` (centres undefined) was tested, and the IC50 [3] was 31.5 µM, the IC50 [2] was 21.2 µM and the Ratio IC50 (Homo sapiens) was 1.5.

With `O=C(CN1CCOCC1)N1N=C(c2ccc(Cl)cc2)CC1c1cc(Cl)ccc1O` (centres undefined) the IC50 [3] was 55.1 µM, the IC50 [2] was 31.2 µM and the Ratio IC50 (Homo sapiens) was 1.8.

`Cc1ccc(C2=NN(C(=O)Cn3ccnc3)C(c3cc(Cl)ccc3O)C2)cc1` (centres undefined) was tested, and the IC50 [3] was 16.1 µM, the Ratio IC50 (Homo sapiens) was 0.27 and the “inhibition (INH)” value [4] was “Not Active”.

`O=C(CN1CCOCC1)N1N=C(c2ccccc2)CC1c1ccccc1O` (centres undefined) was tested, and the INH [1] was “Not Active”, the IC50 [2] was 23.2 µM and the Ratio IC50 (Homo sapiens) was 2.6.

With `O=C(CN1CCOCC1)N1N=C(c2ccc(F)cc2)CC1c1cc(Cl)ccc1O` (centres undefined) the IC50 [3] was 30.2 µM, the IC50 [2] was 24.3 µM and the Ratio IC50 (Homo sapiens) was 1.2.

With `O=C(Cn1ccnc1)N1N=C(c2ccccc2)CC1c1ccccc1O` (centres undefined) the IC50 [3] was 59.4 µM, the Ratio IC50 (Homo sapiens) was 1 and the “inhibition (INH)” value [4] was “Not Active”.

`CC1=NN(C(=O)CN2CCN(CCO)CC2)C(c2cc(Br)cc(Br)c2O)C1` (centres undefined) showed an IC50 [3] of 42.3 µM, an IC50 [2] of 12.3 µM and a Ratio IC50 (Homo sapiens) of 3.4.

For `O=C(Cn1ccnc1)N1N=C(c2ccc(F)cc2)CC1c1cc(Cl)ccc1O` (centres undefined), the INH [1] was “Not Active” and the “inhibition (INH)” value [4] was “Not Active”.

With `COc1ccc(C2=NN(C(=O)Cn3ccnc3)C(c3ccccc3O)C2)cc1` (centres undefined) the INH [1] was “Not Active” and the “inhibition (INH)” value [4] was “Not Active”.

For `C#CCN(C)[C@H](C)Cc1ccccc1` [SELEGILINE], the “inhibition (INH)” value [4] was “Not Active”.

`O=C(CN1CCCCC1)N1N=C(c2ccc(F)cc2)CC1c1ccccc1O` (centres undefined) showed an IC50 [3] of 47.4 µM, an IC50 [2] of 8.02 µM and a Ratio IC50 (Homo sapiens) of 5.9.

With `CC1=NN(C(=O)CN2CCNCC2)C(c2cc(Br)cc(Br)c2O)C1` (centres undefined) the INH [1] was “Not Active”, the IC50 [2] was 2 µM and the Ratio IC50 (Homo sapiens) was 30.

`CC1=NN(C(=O)CN2CCCCC2)C(c2cc(Br)cc(Br)c2O)C1` (centres undefined) was tested, and the IC50 [3] was 49.9 µM, the IC50 [2] was 7.8 µM and the Ratio IC50 (Homo sapiens) was 6.4.

For `O=C(Cn1ccnc1)N1N=C(c2ccc(F)cc2)CC1c1ccccc1O` (centres undefined), the INH [1] was “Not Active”, the IC50 [2] was 26.3 µM and the Ratio IC50 (Homo sapiens) was 2.3.

`Cc1ccc(C2=NN(C(=O)CN3CCCCC3)C(c3cc(Cl)ccc3O)C2)cc1` (centres undefined) showed an IC50 [3] of 56.2 µM, an IC50 [2] of 14.4 µM and a Ratio IC50 (Homo sapiens) of 3.9.

Work on `O=C(CN1CCCCC1)N1N=C(c2ccccc2)CC1c1ccccc1O` (centres undefined) yielded an IC50 [3] of 50.6 µM, an IC50 [2] of 9.51 µM and a Ratio IC50 (Homo sapiens) of 5.3.

`COc1ccc(C2=NN(C(=O)CN3CCOCC3)C(c3ccccc3O)C2)cc1` (centres undefined) was tested, and the INH [1] was “Not Active”, the IC50 [2] was 24.5 µM and the Ratio IC50 (Homo sapiens) was 2.5.

`COc1ccc(C2=NN(C(=O)CN3CCCCC3)C(c3ccccc3O)C2)cc1` (centres undefined) was tested, and the IC50 [3] was 59.4 µM, the IC50 [2] was 12.7 µM and the Ratio IC50 (Homo sapiens) was 4.7.

Compound `O=C(CBr)N1N=C(c2ccc(F)cc2)CC1c1ccccc1O` (centres undefined) has an IC50 [3] of 52.9 µM, an IC50 [2] of 6 µM and a Ratio IC50 (Homo sapiens) of 8.8.

`O=C(CN1CCCCC1)N1N=C(c2ccc(Cl)cc2)CC1c1cc(Cl)ccc1O` (centres undefined) showed an IC50 [3] of 44.1 µM, an IC50 [2] of 6.01 µM and a Ratio IC50 (Homo sapiens) of 7.3.
